Experimental data published in ChEMBL document CHEMBL2163259, “ADME-guided design and synthesis of aryloxanyl pyrazolone derivatives to block mutant superoxide dismutase 1 (SOD1) cytotoxicity and protein aggregation: potential application for the treatment of amyotrophic lateral sclerosis” (J Med Chem, 2012).

Tests used:
[1] = target: 5-hydroxytryptamine receptor 1A (Homo sapiens) (UniProt P08908); assay: Inhibition of human 5HT1A receptor at 10 uM by radioligand displacement assay
Summary of the method: (§1)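 LeadProfilingScreen panel of 68 in vitro enzyme and receptor assays. Compound tested at 10 μM in duplicate.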

[2] = target: Histamine H3 receptor (Homo sapiens) (UniProt Q9Y5N1); assay: Inhibition of human histamine H3 receptor at 10 uM by radioligand displacement assay
Summary of the method: (§2)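 Single concentration of 10 μM, tested in duplicate as part of a contracted panel of 68 in vitro enzyme and receptor assays. The panel covers common adverse CNS, cardiovascular, pulmonary and genotoxic targets.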

[3] = target: Delta-type opioid receptor (Homo sapiens) (UniProt P41143); assay: Inhibition of human delta-type opioid receptor at 10 uM by radioligand displacement assay; summary of the method: as §1
[4] = target: D(3) dopamine receptor (Homo sapiens) (UniProt P35462); assay: Inhibition of human dopamine D3 receptor at 10 uM by radioligand displacement assay; summary of the method: as §2
Cytochrome P450 2C9 = Cytochrome P450 2C9 (Homo sapiens, UniProt P11712); assay: Inhibition of CYP2C9; type: ADME
Summary of the method: (§3)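 Reversible inhibition of CYP isozymes in human liver microsomes, each isozyme with a single probe substrate. CYP3A4 tested with both testosterone and midazolam. IC50 determined.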

[5] = target: Sodium-dependent noradrenaline transporter (Homo sapiens) (UniProt P23975); assay: Inhibition of human norepinephrine transporter at 10 uM by radioligand displacement assay; summary of the method: as §2
[6] = AUClast in Sprague-Dawley rat at 1 mg/kg, iv; type: ADME, organism-based; set-up: dose 1 mg/kg, route intravenous, time 0 - last; settings: plasma
Summary of the method: (§4)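 Sprague-Dawley rats given a single 1 mg/kg bolus, intravenous or oral. Plasma PK parameters (AUC, dose-normalised AUC, half-life, clearance, Vss, Cmax, Tmax, oral bioavailability) derived from plasma levels.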

Mus musculus [7] = assay: Neuroprotective activity in SOD1 G93A mutant B6SJL mouse ALS model assessed as life extension administered qd starting at 6 weeks of age throughout life
Plasma = assay: Plasma protein binding in human; type: ADME, cell-free
Homo sapiens [8] = species on record: Homo sapiens; assay: Inhibition of human nicotinic acetylcholine receptor bungarotoxin binding site at 10 uM by radioligand displacement assay
Summary of the method: (§5)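 Single concentration of 10 μM, tested in duplicate in a contract panel of 68 in vitro enzyme and receptor binding assays covering common adverse CNS, cardiovascular, pulmonary and genotoxic targets.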

[9] = Half life in Sprague-Dawley rat at 1 mg/kg, iv; type: ADME, organism-based; set-up: dose 1 mg/kg, route intravenous; settings: in vivo; summary of the method: as §4
Rattus norvegicus [10] = species on record: Rattus norvegicus; assay: Inhibition of rat kainate receptor glutamate binding site at 10 uM by radioligand displacement assay; summary of the method: as §2
Caco-2 = assay: Apparent permeability from apical to basolateral side in human Caco2 cells; type: ADME, cell-based
[11] = Cmax in Sprague-Dawley rat at 1 mg/kg, po; type: ADME, organism-based; set-up: dose 1 mg/kg, route oral; settings: in vivo; summary of the method: as §4
[12] = Volume of distribution at steady state in Sprague-Dawley rat at 1 mg/kg, iv; type: ADME, organism-based; set-up: dose 1 mg/kg, route intravenous; settings: in vivo, read-out: Vdss
Summary of the method: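 Sprague-Dawley rats received a single bolus of 1 mg/kg by i.v. or by oral route. Plasma PK parameters were derived from the plasma concentration profile.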

[13] = Half life in Sprague-Dawley rat at 1 mg/kg, po; type: ADME, organism-based; set-up: dose 1 mg/kg, route oral; settings: in vivo; summary of the method: as §4
Homo sapiens [14] = species on record: Homo sapiens; assay: Inhibition of human Sigma delta2 receptor at 10 uM by radioligand displacement assay; summary of the method: as §1
Oryctolagus cuniculus = species on record: Oryctolagus cuniculus; assay: Inhibition of rabbit Purinergic P2X receptor at 10 uM by radioligand displacement assay; type: tissue-based; summary of the method: as §2
[15] = AUClast in Sprague-Dawley rat at 1 mg/kg, po; type: ADME, organism-based; set-up: dose 1 mg/kg, route oral, time 0 - last; settings: plasma; summary of the method: as §4
[16] = Toxicity in ip dosed wild type mouse administered twice daily; type: organism-based; settings: in vivo
Summary of the method: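 Tolerability was tested in wild-type mice by i.p. injection twice daily. Each injection increased the dose one-fold, up to 75 mg/kg.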

[17] = target: Adenosine receptor A3 (Homo sapiens) (UniProt P0DMS8); assay: Inhibition of human adenosine A3 receptor at 10 uM by radioligand displacement assay; summary of the method: as §5
Cytochrome P450 3A4 = Cytochrome P450 3A4 (Homo sapiens, UniProt P08684); assay: Inhibition of CYP3A4 using midazolam as substrate; type: ADME; summary of the method: as §3
Rattus norvegicus [18] = species on record: Rattus norvegicus; assay: Inhibition of rat sodium channel site 2 at 10 uM by radioligand displacement assay; summary of the method: as §2
[19] = Drug uptake in B6SJL mouse brain at 300 mg/kg after 4 hrs; type: ADME, organism-based; set-up: dose 300 mg/kg; settings: read-out: Drug uptake
Summary of the method: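 B6SJL mice given a 300 mg/kg intraperitoneal bolus. Blood and brain collected over 0–24 h, flash frozen in liquid nitrogen, stored at −80 °C. Analysed by mass spectrometry (ESI, MRM mode).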

Mus musculus [20] = assay: Neuroprotective activity in SOD1 G93A mutant B6SJL mouse ALS model assessed as life extension at 1 mg/kg administered qd for 1 week (reference value: 125.7 +/- 4.9 days); type: functional
[21] = target: Androgen receptor (Rattus norvegicus) (UniProt P15207); assay: Inhibition of rat testosterone receptor at 10 uM by radioligand displacement assay; summary of the method: as §2
[22] = target: Platelet-activating factor receptor (Homo sapiens) (UniProt P25105); assay: Inhibition of platelet activating factor receptor at 10 uM by radioligand displacement assay; summary of the method: as §2
[23] = target: Alpha-2A adrenergic receptor (Homo sapiens) (UniProt P08913); assay: Inhibition of human adrenergic alpha2A receptor at 10 uM by radioligand displacement assay; summary of the method: as §1
Rattus norvegicus [24] = species on record: Rattus norvegicus; assay: Inhibition of rat imidazoline I2 receptor at 10 uM by radioligand displacement assay; summary of the method: as §2
[25] = Plasma concentration in B6SJL mouse at 300 mg/kg after 24 hrs by mass spectrometry; type: ADME, organism-based; set-up: dose 300 mg/kg
Summary of the method: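 B6SJL mice were given a single 300 mg/kg intraperitoneal bolus. Blood and brain were collected at 0, 1, 3, 6, 12 and 24 h, flash-frozen in liquid nitrogen and stored at -80 °C. Samples were analyzed by mass spectrometry with ESI ionization in MRM mode.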

[26] = target: Beta-2 adrenergic receptor (Homo sapiens) (UniProt P07550); assay: Inhibition of human beta2 adrenergic receptor at 10 uM by radioligand displacement assay; summary of the method: as §1
[27] = target: Sodium-dependent serotonin transporter (Homo sapiens) (UniProt P31645); assay: Inhibition of human serotonin transporter at 10 uM by radioligand displacement assay; summary of the method: as §2
[28] = target: D(1A) dopamine receptor (Homo sapiens) (UniProt P21728); assay: Inhibition of human dopamine D1 receptor at 10 uM by radioligand displacement assay; summary of the method: as §1
[29] = target: Glucocorticoid receptor (Homo sapiens) (UniProt P04150); assay: Inhibition of human glucocorticoid receptor at 10 uM by radioligand displacement assay; summary of the method: as §2
[30] = target: B2 bradykinin receptor (Homo sapiens) (UniProt P30411); assay: Inhibition of human bradykinin B2 receptor at 10 uM by radioligand displacement assay; summary of the method: as §1
[31] = target: Muscarinic acetylcholine receptor M3 (Homo sapiens) (UniProt P20309); assay: Inhibition of human muscarinic M3 receptor at 10 uM by radioligand displacement assay; summary of the method: as §2
Mus musculus [32] = assay: Neuroprotective activity in SOD1 G93A mutant B6SJL mouse ALS model assessed as life extension at 10 mg/kg administered qd for 1 week (reference value: 125.7 +/- 4.9 days); type: functional
[33] = Clearance in Sprague-Dawley rat at 1 mg/kg, iv; type: ADME, organism-based; set-up: dose 1 mg/kg, route intravenous; settings: in vivo; summary of the method: as §4

Delta-type opioid receptor (Homo sapiens), sequence (P41143 whole entry): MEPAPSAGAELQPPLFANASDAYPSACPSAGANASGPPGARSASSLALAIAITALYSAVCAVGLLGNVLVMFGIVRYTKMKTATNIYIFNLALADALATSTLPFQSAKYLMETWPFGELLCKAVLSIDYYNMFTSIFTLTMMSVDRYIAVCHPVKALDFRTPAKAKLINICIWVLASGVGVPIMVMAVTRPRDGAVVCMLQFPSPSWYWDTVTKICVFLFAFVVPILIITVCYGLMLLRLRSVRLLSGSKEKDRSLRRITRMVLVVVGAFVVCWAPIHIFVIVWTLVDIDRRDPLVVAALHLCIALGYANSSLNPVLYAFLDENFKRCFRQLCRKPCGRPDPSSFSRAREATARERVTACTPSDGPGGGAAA
Muscarinic acetylcholine receptor M3 (Homo sapiens), sequence (P20309 whole entry, looked up): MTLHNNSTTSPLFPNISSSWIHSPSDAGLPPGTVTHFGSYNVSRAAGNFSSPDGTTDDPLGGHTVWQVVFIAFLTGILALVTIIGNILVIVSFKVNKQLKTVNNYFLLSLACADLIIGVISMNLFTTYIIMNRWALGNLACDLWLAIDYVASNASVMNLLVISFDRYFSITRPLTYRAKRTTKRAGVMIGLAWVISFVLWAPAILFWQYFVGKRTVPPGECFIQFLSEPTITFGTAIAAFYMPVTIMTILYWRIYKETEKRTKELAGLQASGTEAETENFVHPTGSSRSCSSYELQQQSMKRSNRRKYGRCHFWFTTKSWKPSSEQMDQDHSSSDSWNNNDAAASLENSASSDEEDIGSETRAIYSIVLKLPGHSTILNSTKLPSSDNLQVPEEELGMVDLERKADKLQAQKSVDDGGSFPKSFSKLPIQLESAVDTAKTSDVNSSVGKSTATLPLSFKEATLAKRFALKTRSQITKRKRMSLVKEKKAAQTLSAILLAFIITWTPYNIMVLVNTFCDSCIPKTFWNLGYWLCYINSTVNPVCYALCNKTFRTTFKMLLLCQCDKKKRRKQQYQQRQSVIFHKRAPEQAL
Histamine H3 receptor (Homo sapiens), sequence (Q9Y5N1 whole entry): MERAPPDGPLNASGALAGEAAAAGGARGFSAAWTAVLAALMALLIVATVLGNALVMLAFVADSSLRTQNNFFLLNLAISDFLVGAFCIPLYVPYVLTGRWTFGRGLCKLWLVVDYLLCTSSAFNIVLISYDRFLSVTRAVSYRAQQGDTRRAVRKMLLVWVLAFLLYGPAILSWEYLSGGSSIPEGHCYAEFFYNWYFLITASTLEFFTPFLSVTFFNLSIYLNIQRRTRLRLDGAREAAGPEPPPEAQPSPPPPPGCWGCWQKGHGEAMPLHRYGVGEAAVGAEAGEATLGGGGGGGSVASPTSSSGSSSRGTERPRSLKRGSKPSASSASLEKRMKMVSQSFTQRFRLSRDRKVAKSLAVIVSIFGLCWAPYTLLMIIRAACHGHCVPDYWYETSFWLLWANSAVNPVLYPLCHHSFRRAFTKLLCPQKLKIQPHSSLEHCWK
D(3) dopamine receptor (Homo sapiens), sequence (P35462 whole entry): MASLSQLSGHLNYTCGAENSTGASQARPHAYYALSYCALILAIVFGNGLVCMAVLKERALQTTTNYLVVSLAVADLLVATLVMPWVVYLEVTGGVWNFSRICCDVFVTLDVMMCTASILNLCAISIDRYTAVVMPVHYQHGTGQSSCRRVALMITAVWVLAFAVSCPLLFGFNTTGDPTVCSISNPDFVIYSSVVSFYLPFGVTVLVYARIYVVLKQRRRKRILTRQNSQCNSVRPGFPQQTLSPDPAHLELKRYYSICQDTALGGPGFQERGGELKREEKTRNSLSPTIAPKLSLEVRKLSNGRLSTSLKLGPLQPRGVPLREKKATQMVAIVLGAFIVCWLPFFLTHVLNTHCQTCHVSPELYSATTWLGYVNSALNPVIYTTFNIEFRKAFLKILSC
Cytochrome P450 3A4, sequence (P08684 whole entry): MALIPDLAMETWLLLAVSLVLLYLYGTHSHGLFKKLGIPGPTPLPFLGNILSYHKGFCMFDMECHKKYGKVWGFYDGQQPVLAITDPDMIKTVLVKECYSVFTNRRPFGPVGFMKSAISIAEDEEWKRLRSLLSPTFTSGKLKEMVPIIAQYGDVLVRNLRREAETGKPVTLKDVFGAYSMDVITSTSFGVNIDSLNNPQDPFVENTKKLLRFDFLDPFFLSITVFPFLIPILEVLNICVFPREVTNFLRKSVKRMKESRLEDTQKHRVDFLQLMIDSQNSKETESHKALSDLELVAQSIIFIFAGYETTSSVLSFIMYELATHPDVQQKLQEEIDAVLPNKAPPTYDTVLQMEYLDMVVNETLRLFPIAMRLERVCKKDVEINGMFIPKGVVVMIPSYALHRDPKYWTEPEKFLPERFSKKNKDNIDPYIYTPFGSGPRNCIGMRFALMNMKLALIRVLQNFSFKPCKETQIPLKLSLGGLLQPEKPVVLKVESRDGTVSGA
Beta-2 adrenergic receptor (Homo sapiens), sequence (P07550 whole entry, looked up): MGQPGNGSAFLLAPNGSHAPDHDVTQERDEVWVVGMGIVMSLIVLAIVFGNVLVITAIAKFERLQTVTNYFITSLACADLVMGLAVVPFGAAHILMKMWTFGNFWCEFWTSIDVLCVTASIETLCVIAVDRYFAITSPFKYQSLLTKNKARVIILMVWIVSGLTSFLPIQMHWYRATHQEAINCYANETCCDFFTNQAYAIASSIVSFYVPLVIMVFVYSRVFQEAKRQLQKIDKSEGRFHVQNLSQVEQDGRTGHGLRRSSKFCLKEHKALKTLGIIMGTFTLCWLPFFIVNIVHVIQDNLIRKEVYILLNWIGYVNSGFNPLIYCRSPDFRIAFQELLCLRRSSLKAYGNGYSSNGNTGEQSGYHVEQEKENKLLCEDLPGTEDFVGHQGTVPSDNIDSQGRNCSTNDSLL
Androgen receptor (Rattus norvegicus), sequence (P15207 whole entry S389L): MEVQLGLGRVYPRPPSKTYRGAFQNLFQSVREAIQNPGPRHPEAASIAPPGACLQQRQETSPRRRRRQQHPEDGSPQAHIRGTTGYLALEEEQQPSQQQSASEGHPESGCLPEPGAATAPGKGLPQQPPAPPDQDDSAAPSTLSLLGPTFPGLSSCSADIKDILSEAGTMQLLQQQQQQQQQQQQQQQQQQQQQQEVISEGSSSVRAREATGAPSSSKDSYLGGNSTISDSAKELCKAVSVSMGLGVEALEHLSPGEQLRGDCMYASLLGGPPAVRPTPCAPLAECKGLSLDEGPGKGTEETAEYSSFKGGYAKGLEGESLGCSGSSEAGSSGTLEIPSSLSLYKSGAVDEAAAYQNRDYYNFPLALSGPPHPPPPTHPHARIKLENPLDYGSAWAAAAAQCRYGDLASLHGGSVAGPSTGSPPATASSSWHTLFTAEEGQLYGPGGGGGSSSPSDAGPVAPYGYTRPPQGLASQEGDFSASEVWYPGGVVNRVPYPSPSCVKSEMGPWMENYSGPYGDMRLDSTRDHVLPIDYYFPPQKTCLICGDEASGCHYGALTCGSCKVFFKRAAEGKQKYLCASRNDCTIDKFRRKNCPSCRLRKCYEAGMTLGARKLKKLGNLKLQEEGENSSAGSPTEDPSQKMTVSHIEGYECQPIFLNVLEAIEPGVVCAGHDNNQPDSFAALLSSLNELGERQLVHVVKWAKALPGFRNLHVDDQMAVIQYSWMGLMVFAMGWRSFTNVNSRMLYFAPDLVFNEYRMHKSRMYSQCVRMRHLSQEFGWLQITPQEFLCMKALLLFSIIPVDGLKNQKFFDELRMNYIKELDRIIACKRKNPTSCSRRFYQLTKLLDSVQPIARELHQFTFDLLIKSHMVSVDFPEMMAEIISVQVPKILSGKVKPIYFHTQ
Alpha-2A adrenergic receptor (Homo sapiens), sequence (P08913 whole entry): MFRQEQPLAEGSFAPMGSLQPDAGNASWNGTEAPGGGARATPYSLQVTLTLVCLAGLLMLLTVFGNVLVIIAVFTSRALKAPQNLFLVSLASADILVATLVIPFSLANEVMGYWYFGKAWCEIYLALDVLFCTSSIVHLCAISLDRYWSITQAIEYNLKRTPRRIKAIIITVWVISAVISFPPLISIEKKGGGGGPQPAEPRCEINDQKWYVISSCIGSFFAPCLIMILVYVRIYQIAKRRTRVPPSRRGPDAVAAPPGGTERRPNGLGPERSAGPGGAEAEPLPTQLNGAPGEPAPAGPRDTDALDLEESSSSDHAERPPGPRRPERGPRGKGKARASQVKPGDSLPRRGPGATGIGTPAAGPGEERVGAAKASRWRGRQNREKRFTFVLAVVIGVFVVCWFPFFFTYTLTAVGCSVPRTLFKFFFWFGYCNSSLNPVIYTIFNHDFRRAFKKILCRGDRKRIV
Sodium-dependent noradrenaline transporter (Homo sapiens), sequence (P23975 whole entry): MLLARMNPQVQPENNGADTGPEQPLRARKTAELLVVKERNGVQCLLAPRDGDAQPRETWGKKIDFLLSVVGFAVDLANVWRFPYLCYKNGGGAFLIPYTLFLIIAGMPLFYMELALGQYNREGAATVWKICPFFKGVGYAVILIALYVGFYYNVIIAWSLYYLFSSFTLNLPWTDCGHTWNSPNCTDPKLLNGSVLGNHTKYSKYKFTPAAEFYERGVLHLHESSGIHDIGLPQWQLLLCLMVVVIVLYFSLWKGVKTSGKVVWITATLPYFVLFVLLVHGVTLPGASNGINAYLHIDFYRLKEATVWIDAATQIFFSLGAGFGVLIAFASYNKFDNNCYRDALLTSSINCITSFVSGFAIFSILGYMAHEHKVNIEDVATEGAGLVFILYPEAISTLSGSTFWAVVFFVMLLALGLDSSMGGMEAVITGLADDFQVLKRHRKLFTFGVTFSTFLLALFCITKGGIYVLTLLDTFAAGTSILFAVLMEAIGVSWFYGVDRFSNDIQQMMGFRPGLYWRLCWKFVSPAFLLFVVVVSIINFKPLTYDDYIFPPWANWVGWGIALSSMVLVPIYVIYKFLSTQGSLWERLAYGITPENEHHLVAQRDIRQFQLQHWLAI

O=c1cc(COc2cc(Cl)cc(Cl)c2)[nH][nH]1
inhibition [1]: -6%
inhibition [2]: 15%
inhibition [3]: 25%
inhibition [4]: -4%
IC50 (Cytochrome P450 2C9): > 50 µM
inhibition [5]: -10%
AUC(0-t) [6]: 179 ng·h/mL
Activity (Mus musculus [7]): Dose-dependent effect
PPB (Plasma): 98%
inhibition (Homo sapiens [8]): 6%
half-life [9]: 126 min
inhibition (Rattus norvegicus [10]): 24%
Papp (Caco-2): 36.7 ×10⁻⁶ cm/s
Cmax [11]: 39 ng/mL
Vd [12]: 5.7 L/kg
half-life [13]: 216 min
inhibition (Homo sapiens [14]): 5%
inhibition (Oryctolagus cuniculus): 1%
AUC(0-t) [15]: 42 ng·h/mL
MTD [16]: 75 mg/kg
inhibition [17]: 6%
IC50 (Cytochrome P450 3A4): > 50 µM
inhibition (Rattus norvegicus [18]): 4%
concentration at 4 h [19]: 194 µM
Survival (Mus musculus [20]): 129.2 days
inhibition [21]: 3%
inhibition [22]: -1%
inhibition [23]: 8%
inhibition (Rattus norvegicus [24]): 12%
concentration at 24 h [25]: 6.5 µM
inhibition [26]: -2%
inhibition [27]: -6%
inhibition [28]: 3%
inhibition [29]: 4%
inhibition [30]: -10%
inhibition [31]: -4%
Survival (Mus musculus [32]): 135 days
clearance [33]: 92 mL/min/kg
